This is an account of results in ChEMBL document CHEMBL1126723, “Inhibition and inactivation of presynaptic cholinergic markers using redox-reactive choline analogs” (J Med Chem, 1993).

The species entered for data set [1] is Rattus norvegicus. Description: Michaelis-Menten constant was reported for high affinity transport of choline. The data set is classed as functional. Summed up: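 Rat forebrain crude synaptosome aliquots (0.27–0.3 mg protein) were equilibrated at 30 °C. [3H]choline was added at 10 nM to 10 μM and uptake run 3 min, within the linear range. Parallel 0 °C incubations corrected for nonspecific binding and diffusion. Reactions were stopped by ice cooling, centrifuged at 800g, and the pellets washed with ice-cold KRB.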

In data set [2] the target is T1, Sodium-dependent serotonin transporter (Rattus norvegicus, UniProt P31652). Description: Inhibition constant of high-affinity 5-HT uptake. In a few lines: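 Rat forebrain crude synaptosomes took up [3H]serotonin (0.727 Ci/mmol) for 3 min at 30 °C, with and without inhibitor, as for the choline assay. IC50 came from nonlinear regression or Hill plots over 5–10 inhibitor concentrations. Ki was derived with Cheng-Prusoff, using the serotonin transport Km measured over 10 nM to […] substrate.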

The species named for data set [3] is Rattus norvegicus. Description: (§1) Inhibition of high affinity dopamine uptake at concentration of 1 uM. The data set is classed as functional.
The target of data set [4] is T1, Sodium-dependent serotonin transporter. Description: Inhibition of high affinity 5-HT uptake at concentration of 1 uM. Type of data set: functional.
Data set [5] concerns the target T2, Sodium-dependent dopamine transporter (Rattus norvegicus, UniProt P23977). Description: Inhibition constant of high-affinity dopamine uptake. Summed up:
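Crude synaptosomes from adult male Long-Evans rat forebrain (Gray–Whittaker method) were incubated with [3H]dopamine (0.72 Ci/mmol) for 3 min at 30 °C alongside 0 °C blanks, with inhibitor at 5–10 concentrations between 10 µM and 10 mM. Uptake was stopped on ice and pellets were washed in KRB. IC50 came from regression or Hill plots, and Ki from Cheng–Prusoff using dopamine Km 1.4 µM.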

For data set [6], the target named is T2, Sodium-dependent dopamine transporter. Described as §1. Type of data set: functional.
Substrate in data set [7]: C[N+](C)(C)CC(O)c1ccc(O)c(O)c1
Substrate in data set [8]: C[N+](C)(C)CC(O)c1ccc(O)c(O)c1
The source holds these as a separate data set.

Substrate in data set [9]: C[N+](C)(C)CC(O)c1ccc(O)c(O)c1
The source holds these as a separate data set.

Substrate in data set [10]: C[N+](C)(C)CC(O)c1ccc(O)c(O)c1
This is another data set of the same source.

Substrate in data set [11]: C[N+](C)(C)CC(O)c1ccc(O)c(O)c1
This is another data set of the same source.

Substrate in data set [12]: C[N+](C)(C)CC(O)c1ccc(O)c(O)c1
The source holds these as a separate data set.

In general, Km refers to the concentration of substrate that gives half-maximal velocity. What is called Ki is the equilibrium dissociation constant of an inhibitor or competing ligand from its target. Low readings indicate tighter binding, high ones weaker binding. By IC50 is commonly meant the concentration needed to halve the response being measured. As for `C[N+](C)(C)c1cccc(O)c1O`, the Km in the data set filed under Rattus norvegicus [1] worked out at 1000 µM. This molecule also had a Ki in data set [2] of 90 µM. The results for the IC50 (in the data set filed under Rattus norvegicus [3]; in data set [4]) were 196 µM and 213 µM, respectively.
As to `C[N+](C)(C)CC(O)c1ccc(O)c(O)c1` (centres undefined) [CATECHOLINE], the values for the Ki in [5] and in [2] were 530 µM and 390 µM, respectively. For the same molecule, the IC50 in data set [6] is 949 µM; in [4], 3600 µM.

B1: Sodium-dependent dopamine transporter (Rattus norvegicus), P23977 (protein)
chain: MSKSKCSVGPMSSVVAPAKESNAVGPREVELILVKEQNGVQLTNSTLINPPQTPVEAQERETWSKKIDFLLSVIGFAVDLANVWRFPYLCYKNGGGAFLVPYLLFMVIAGMPLFYMELALGQFNREGAAGVWKICPVLKGVGFTVILISFYVGFFYNVIIAWALHYFFSSFTMDLPWIHCNNTWNSPNCSDAHASNSSDGLGLNDTFGTTPAAEYFERGVLHLHQSRGIDDLGPPRWQLTACLVLVIVLLYFSLWKGVKTSGKVVWITATMPYVVLTALLLRGVTLPGAMDGIRAYLSVDFYRLCEASVWIDAATQVCFSLGVGFGVLIAFSSYNKFTNNCYRDAIITTSINSLTSFSSGFVVFSFLGYMAQKHNVPIRDVATDGPGLIFIIYPEAIATLPLSSAWAAVFFLMLLTLGIDSAMGGMESVITGLVDEFQLLHRHRELFTLGIVLATFLLSLFCVTNGGIYVFTLLDHFAAGTSILFGVLIEAIGVAWFYGVQQFSDDIKQMTGQRPNLYWRLCWKLVSPCFLLYVVVVSIVTFRPPHYGAYIFPDWANALGWIIATSSMAMVPIYATYKFCSLPGSFREKLAYAITPEKDHQLVDRGEVRQFTLRHWLLL
With B1, the Michaelis constant (Km) in [7] came out at 1400 µM. In addition, the Vmax (pM min-1 mg-1) in [8] amounted to 53.

B2: Sodium-dependent serotonin transporter (Rattus norvegicus), P31652 (protein)
chain: METTPLNSQKVLSECKDREDCQENGVLQKGVPTTADRAEPSQISNGYSAVPSTSAGDEASHSIPAATTTLVAEIRQGERETWGKKMDFLLSVIGYAVDLGNIWRFPYICYQNGGGAFLLPYTIMAIFGGIPLFYMELALGQYHRNGCISIWRKICPIFKGIGYAICIIAFYIASYYNTIIAWALYYLISSLTDRLPWTSCTNSWNTGNCTNYFAQDNITWTLHSTSPAEEFYLRHVLQIHQSKGLQDLGTISWQLTLCIVLIFTVIYFSIWKGVKTSGKVVWVTATFPYIVLSVLLVRGATLPGAWRGVVFYLKPNWQKLLETGVWVDAAAQIFFSLGPGFGVLLAFASYNKFNNNCYQDALVTSVVNCMTSFVSGFVIFTVLGYMAEMRNEDVSEVAKDAGPSLLFITYAEAIANMPASTFFAIIFFLMLITLGLDSTFAGLEGVITAVLDEFPHIWAKRREWFVLIVVITCVLGSLLTLTSGGAYVVTLLEEYATGPAVLTVALIEAVAVSWFYGITQFCSDVKEMLGFSPGWFWRICWVAISPLFLLFIICSFLMSPPQLRLFQYNYPHWSIVLGYCIGMSSVICIPTYIIYRLISTPGTLKERIIKSITPETPTEIPCGDIRMNAV
Consider B2, for which the Vmax (pM min-1 mg-1) in data set [9] was 23. For the same molecule, the Km in data set [10] came to 150 µM.

B3: Sodium- and chloride-dependent creatine transporter 1 (Rattus norvegicus), P28570 (protein)
chain: MAKKSAENGIYSVSGDEKKGPLIVSGPDGAPSKGDGPAGLGAPSSRLAVPPRETWTRQMDFIMSCVGFAVGLGNVWRFPYLCYKNGGGVFLIPYVLIALVGGIPIFFLEISLGQFMKAGSINVWNICPLFKGLGYASMVIVFYCNTYYIMVLAWGFYYLVKSFTTTLPWATCGHTWNTPDCVEIFRHEDCANASLANLTCDQLADRRSPVIEFWENKVLRLSTGLEVPGALNWEVTLCLLACWVLVYFCVWKGVKSTGKIVYFTATFPYVVLVVLLVRGVLLPGALDGIIYYLKPDWSKLGSPQVWIDAGTQIFFSYAIGLGALTALGSYNRFNNNCYKDAIILALINSGTSFFAGFVVFSILGFMATEQGVHISKVAESGPGLAFIAYPRAVTLMPVAPLWAALFFFMLLLLGLDSQFVGVEGFITGLLDLLPASYYFRFQREISVALCCALCFVIDLSMVTDGGMYVFQLFDYYSASGTTLLWQAFWECVVVAWVYGADRFMDDIACMIGYRPCPWMKWCWSFFTPLVCMGIFIFNVVYYKPLVYNNTYVYPWWGEAMGWAFALSSMLCVPLHLLGCLLRAKGTMAERWQHLTQPIWGLHHLEYRAQDADVRGLTTLTPVSESSKVVVVESVM
Turning to B3, the Km in data set [11] was determined as 2040 µM. In [12], the Vmax (pM min-1 mg-1) was found to be 22.
